Results reported in ChEMBL document CHEMBL4411269, “Required Immunoproteasome Subunit Inhibition Profile for Anti-Inflammatory Efficacy and Clinical Candidate KZR-616 ((2 S,3 R)- N-(( S)-3-(Cyclopent-1-en-1-yl)-1-(( R)-2-methyloxiran-2-yl)-1-oxopropan-2-yl)-3-hydroxy-3-(4-methoxyphenyl)-2-(( S)-2-(2-morpholinoacetamido)propanamido)propenamide)” (J Med Chem, 2018).
The source made the active and inactive calls. No cut-off for these calls is given here.

Experiments:
[1] = test system: PBMC; experiment: Antiinflammatory activity in human PBMC assessed as reduction in LPS-stimulated TNF-alpha expression at 500 nM preincubated for 1 hr followed by LPS stimulation measured after 24 hrs by ELISA; type: functional, cell-based
Procedure, shortened: (§1)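 Cryopreserved healthy-donor PBMC in RPMI 1640 with 5% heat-inactivated FBS, 250 000 cells/well. Compound (0.1% DMSO final) for 1 h at 37 °C, 5% CO2, then 4 washes with medium. Stimulated with 1 μg/mL LPS for 24 h; supernatant TNFα, IL-6 and IL-12/23p40 by electrochemiluminescent immunoassay. Mean level relative to DMSO controls, n = 6.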

[2] = target: T1, Proteasome subunit beta type-8 (Homo sapiens) (UniProt P28062); experiment: Inhibition of LMP7 in human PBMC at 500 nM by ELISA
T1 sequence (whole entry): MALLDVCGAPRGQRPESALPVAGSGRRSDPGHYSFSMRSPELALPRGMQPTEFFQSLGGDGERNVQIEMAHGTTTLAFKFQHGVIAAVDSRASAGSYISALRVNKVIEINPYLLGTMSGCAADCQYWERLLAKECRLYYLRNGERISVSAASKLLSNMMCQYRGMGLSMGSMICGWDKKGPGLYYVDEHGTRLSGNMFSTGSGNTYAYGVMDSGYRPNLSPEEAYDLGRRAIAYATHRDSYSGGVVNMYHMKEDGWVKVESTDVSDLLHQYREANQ
Procedure, shortened: (§2)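 Cryopreserved healthy-donor human PBMC in RPMI 1640 with 5% heat-inactivated FBS, exposed to compound (0.1% DMSO final) for 1 h at 37 °C, 5% CO2, then washed. Subunit-specific active-site occupancy read by ProCISE: biotinylated active-site probe binding, denaturation, streptavidin capture, subunit-specific antibody and HRP chemiluminescence. Signal normalized to protein and expressed relative to DMSO controls.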

[3] = test system: PBMC; experiment: Antiinflammatory activity in human PBMC assessed as reduction in anti-CD3/CD28 antibody-stimulated IFN-gamma expression at 500 nM preincubated for 1 hr followed by anti-CD3/CD28 antibody stimulation measured after 24 hrs by ELISA; type: functional, cell-based
Procedure, shortened: (§3)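 Healthy-donor PBMC, thawed from cryopreservation, 250 000 cells/well in RPMI 1640/5% FBS. Pretreated 1 h at 37 °C with compound alone or combined (0.1% DMSO final), washed 4 times, then stimulated 24 h with anti-CD3 and anti-CD28 antibodies. TNFα and IFNγ in supernatants by electrochemiluminescent ELISA; expressed relative to DMSO-treated controls (n = 6).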

[4] = Clearance in Balb/c mouse at 2 mg/kg, iv; type: ADME, organism-based; conditions: in vivo
Procedure, shortened: (§4)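 Female BALB/c mice aged 7−8 weeks, given 2 mg/kg iv in 25% PEG300/WFI. Cardiac blood taken at 2, 5, 10, 20, 30, 60 and 120 min postdose into sodium heparin and processed to plasma (n = 3/time point). Proteins precipitated with acetonitrile; drug measured by LC−MS/MS. Noncompartmental analysis of mean concentrations at nominal times and target doses.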

[5] = Toxicity in Balb/c mouse assessed as change in body weight at 5 mg/kg, iv followed by dosing repeat on day 6, 8, 11, 13 and 15 and measured until day 18; type: organism-based; conditions: in vivo
[6] = test system: Mus musculus; experiment: In vivo inhibition of LMP2 in Balb/c mouse splenocytes at 5 mg/kg, iv followed by dosing repeat on day 6, 8, 11, 13 and 15 and measured on 1 hr post last dose; type: functional, organism-based
Procedure, shortened: (§5)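 BALB/c mice dosed iv bolus in 10% sulfobutyl ether−β-cyclodextrin/10 mM sodium citrate pH 3.5; tissues taken 1 h after administration. Splenocytes strained and red cells lysed; kidney frozen, then bead-homogenized. Hypotonic lysate (20 mM Tris pH 8, 5 mM EDTA) at 1 mg/mL (spleen) or 5 mg/mL (kidney) run in the ProCISE active-site ELISA. Background-subtracted, protein-normalized activity relative to vehicle animals; n = 3.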

[7] = test system: Mus musculus; experiment: In vivo inhibition of proteosome beta 5 in Balb/c mouse kidney at 5 mg/kg, iv followed by dosing repeat on day 6, 8, 11, 13 and 15 and measured on 1 hr post last dose; type: functional, organism-based; procedure, shortened: as §5
[8] = test system: PBMC; experiment: Antiinflammatory activity in human PBMC assessed as reduction in anti-CD3/CD28 antibody-stimulated TNF-alpha expression at 500 nM preincubated for 1 hr followed by anti-CD3/CD28 antibody stimulation measured after 24 hrs by ELISA; type: functional, cell-based; procedure, shortened: as §3
[9] = target: T2, Proteasome subunit beta type-9 (Homo sapiens) (UniProt P28065); conditions: 500 nM
T2 sequence (whole entry): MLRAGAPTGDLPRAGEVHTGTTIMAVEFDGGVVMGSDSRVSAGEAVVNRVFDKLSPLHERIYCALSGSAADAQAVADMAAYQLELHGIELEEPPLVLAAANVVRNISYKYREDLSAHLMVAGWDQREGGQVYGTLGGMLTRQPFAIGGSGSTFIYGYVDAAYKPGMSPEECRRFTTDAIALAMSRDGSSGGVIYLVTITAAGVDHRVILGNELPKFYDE

[10] = Toxicity in Balb/c mouse assessed as effect on cage-side observations at 5 mg/kg, iv followed by dosing repeat on day 6, 8, 11, 13 and 15 and measured until day 18; type: organism-based; conditions: in vivo
[11] = test system: PBMC; experiment: Antiinflammatory activity in human PBMC assessed as reduction in LPS-stimulated IL-6 expression at 500 nM preincubated for 1 hr followed by LPS stimulation measured after 24 hrs by ELISA; type: functional, cell-based; procedure, shortened: as §1
[12] = test system: PBMC; experiment: Cytotoxicity in human PBMC assessed as reduction in cell viability at 500 nM relative to control; type: cell-based; conditions: 0.5 µM
[13] = target: T3, Proteasome subunit beta type-10 (Homo sapiens) (UniProt P40306); experiment: Inhibition of MECL1 in human PBMC at 500 nM by ELISA; procedure, shortened: as §2
T3 sequence (whole entry): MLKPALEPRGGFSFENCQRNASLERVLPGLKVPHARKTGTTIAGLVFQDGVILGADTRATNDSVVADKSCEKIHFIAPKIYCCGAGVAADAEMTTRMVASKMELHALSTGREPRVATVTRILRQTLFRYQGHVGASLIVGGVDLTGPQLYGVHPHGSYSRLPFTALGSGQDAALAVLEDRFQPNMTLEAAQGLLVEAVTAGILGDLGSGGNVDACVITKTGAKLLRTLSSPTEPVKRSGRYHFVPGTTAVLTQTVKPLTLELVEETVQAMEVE

[14] = test system: Mus musculus; experiment: In vivo inhibition of LMP7 in Balb/c mouse splenocytes at 5 mg/kg, iv followed by dosing repeat on day 6, 8, 11, 13 and 15 and measured on 1 hr post last dose; type: functional, organism-based; procedure, shortened: as §5
[15] = test system: Mus musculus; experiment: Antiarthritic activity in type 2 collagen antibody/LPS induced Balb/c mouse assessed as reduction in disease burden at 5 mg/kg, iv followed by dosing repeat on day 6, 8, 11, 13 and 15 and measured until day 18; type: functional, organism-based
Procedure, shortened: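 CAIA in 7−8 week old female BALB/c mice on breeder chow. Induced with 1.75 mg of a 5-antibody anti-type II collagen cocktail iv on day 0, then 25 μg LPS ip on day 3. Dosed as single iv boluses in 10% (w/v) sulfobutyl ether−β-cyclodextrin/10 mM sodium citrate (pH 3.5); vehicle-treated group included.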

[16] = test system: Mus musculus; experiment: In vivo inhibition of MECL-1 in Balb/c mouse splenocytes at 5 mg/kg, iv followed by dosing repeat on day 6, 8, 11, 13 and 15 and measured on 1 hr post last dose; type: functional, organism-based; procedure, shortened: as §5
[17] = test system: PBMC; experiment: Antiinflammatory activity in human PBMC assessed as reduction in LPS-stimulated p40 subunit of […] expression at 500 nM preincubated for 1 hr followed by LPS stimulation measured after 24 hrs by ELISA; type: functional, cell-based; procedure, shortened: as §1
[18] = Half life in Balb/c mouse at 2 mg/kg, iv; type: ADME, organism-based; conditions: in vivo; procedure, shortened: as §4

inhibition [2]: Active
clearance [4]: > 73 mL/min/kg
inhibition [9]: Active
inhibition [13]: Active
half-life [18]: < 7 min
SMILES: C[C@]1(C(=O)[C@H](Cc2ccccc2)NC(=O)[C@H](CO)NC(=O)c2cccc(=O)[nH]2)CO1
Activity [1]: inactive
Activity [3]: inactive
Activity [5]: Non-Toxic
inhibition [6]: Active
inhibition [7]: Active
Activity [8]: inactive
Activity [10]: Non-Toxic
Activity [11]: inactive
Activity [12]: 30%
inhibition [14]: Active
Activity [15]: inactive
inhibition [16]: Active
Activity [17]: inactive
